Test results published in ChEMBL document CHEMBL1122831, “Synthesis and structure-activity relationships of novel arylfluoroquinolone antibacterial agents” (1985).
Values after ≈ are worked out from the molar mass of the structure shown.

Assays:
Format in all cases: functional
Staphylococcus aureus [1] = test: Minimum inhibition concentration in vitro determined against Staphylococcus aureus CMX 686B
Procedure, shortened: (§1)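 Agar dilution on brain-heart infusion (BHI) agar with twofold dilutions from a 2000 µg/mL stock, giving final test concentrations of 200-0.005 µg/mL. Organisms were grown overnight in BHI broth at 36 °C, and about 10⁴ organisms were inoculated per plate. Plates were incubated 18 h at 36 °C. MIC was the lowest concentration with no visible growth.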

Pseudomonas aeruginosa [2] = test: Minimum inhibition concentration in vitro determined against Pseudomona aeruginosa 5007; procedure, shortened: as §1
Klebsiella aerogenes = test: Minimum inhibition concentration in vitro determined against Enterobacteri aerogenes ATCC 13048; procedure, shortened: as §1
Escherichia coli [3] = test: Minimum inhibition concentration in vitro determined against Escherichia coli juhl; procedure, shortened: as §1
Klebsiella pneumoniae = test: Minimum inhibition concentration in vitro determined against Klebsiella pneumoniae 8045; procedure, shortened: as §1
Enterococcus faecium [4] = test: Minimum inhibition concentration in vitro determined against Streptococcus faecium ATCC 8043; procedure, shortened: as §1
Streptococcus pyogenes = test: Minimum inhibition concentration in vitro determined against Streptococcus pyogenes 930; procedure, shortened: as §1
Staphylococcus aureus [5] = test: Minimum inhibition concentration in vitro determined against Staphylococcus aureus ATCC 6538P; procedure, shortened: as §1
[6] = test system: Staphylococcus epidermidis; test: Minimum inhibition concentration in vitro determined against Staphylococcus epidermidis 3519; procedure, shortened: as §1
Pseudomonas aeruginosa [7] = test: Minimum inhibition concentration in vitro determined against Pseudomona aeruginosa K799/WT; procedure, shortened: as §1
Acinetobacter = test: Minimum inhibition concentration in vitro determined against Acinetobacter sp CMX669; procedure, shortened: as §1
Enterococcus faecium [8] = test: 0 Minimum inhibition concentration was determined against Streptococcus faecium ATCC 8043 (in vitro); procedure, shortened: as §1
Mus musculus [9] = test: In vivo inhibitory activity against Escherichia coli Juhl after peroral administration in mice; settings: po
Procedure, shortened: (§2)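 Female CF-1 mice (~20 g) were infected ip with 0.5 mL of an 18-h BHI culture of E. coli Juhl in 5% hog gastric mucin at 100× LD50. The LD50 had been set beforehand by 10-fold dilutions and Reed-Muench. Compound in water or dilute NaOH was given sc or po, split equally at 1 and 5 h post-infection. Groups of 10 mice got ≥3 doses, with 10 untreated controls. ED50 was calculated from day-6 cumulative mortality by trimmed Logit.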

Escherichia coli [10] = test: Compound was evaluated for inhibitory activity against Escherichia coli Juhl (in vivo); settings: in the assay text read “in vitro” for “in vivo”
Mus musculus [11] = test: In vivio inhibitory activity against Escherichia coli Juhl after subcutaneous administration in mice; settings: sc; procedure, shortened: as §2
Mus musculus [12] = test: In vivo inhibitory activity of teh compound against Escherichia coli Juhl after peroral administration in mice; settings: po; procedure, shortened: as §2
[13] = Escherichia coli, read-out: MIC

| Compound | MIC (Staphylococcus aureus [1]) | MIC (Pseudomonas aeruginosa [2]) | MIC (Klebsiella aerogenes) | MIC (Escherichia coli [3]; [13]) | MIC (Klebsiella pneumoniae) | MIC (Enterococcus faecium [4]) | MIC (Streptococcus pyogenes) | MIC (Staphylococcus aureus [5]) | MIC [6] | MIC (Pseudomonas aeruginosa [7]) | MIC (Acinetobacter) | MIC (Enterococcus faecium [8]) | MIC (Escherichia coli [10]) | ED50 (Mus musculus [9]) | ED50 (Mus musculus [11]) | MIC (Escherichia coli [3]) | ED50 (Mus musculus [12]) |
| --- | --- | --- | --- | --- | --- | --- | --- | --- | --- | --- | --- | --- | --- | --- | --- | --- | --- |
| O=C(O)c1cn(-c2ccc(F)cc2)c2cc(N3CCCNCC3)c(F)cc2c1=O | 0.78 µg/mL (≈ 1.95 µM) | 1.56 µg/mL (≈ 3.91 µM) | 0.39 µg/mL (≈ 0.976 µM) | 0.2 µg/mL (≈ 0.501 µM) | 0.1 µg/mL (≈ 0.25 µM) | 12.5 µg/mL (≈ 31.3 µM) | 6.2 µg/mL (≈ 15.5 µM) | 0.78 µg/mL (≈ 1.95 µM) | 1.56 µg/mL (≈ 3.91 µM) | 3.1 µg/mL (≈ 7.76 µM) | 1.56 µg/mL (≈ 3.91 µM) | – | – | – | – | – | – |
| O=C(O)c1cn(-c2ccc(F)cc2)c2cc(N3CCOCC3)c(F)cc2c1=O | 0.1 µg/mL (≈ 0.259 µM) | 3.1 µg/mL (≈ 8.02 µM) | 0.78 µg/mL (≈ 2.02 µM) | 0.39 µg/mL (≈ 1.01 µM) | 0.39 µg/mL (≈ 1.01 µM) | 1.56 µg/mL (≈ 4.04 µM) | 1.56 µg/mL (≈ 4.04 µM) | 0.1 µg/mL (≈ 0.259 µM) | 0.2 µg/mL (≈ 0.518 µM) | 3.1 µg/mL (≈ 8.02 µM) | 0.78 µg/mL (≈ 2.02 µM) | – | – | – | – | – | – |
| Cc1ccccc1-n1cc(C(=O)O)c(=O)c2cc(F)c(N3CCN(C)CC3)cc21 | 3.1 µg/mL (≈ 7.84 µM) | 25 µg/mL (≈ 63.2 µM) | 3.1 µg/mL (≈ 7.84 µM) | 1.56 µg/mL (≈ 3.95 µM) | 1.56 µg/mL (≈ 3.95 µM) | 50 µg/mL (≈ 126 µM) | 50 µg/mL (≈ 126 µM) | 3.1 µg/mL (≈ 7.84 µM) | 3.1 µg/mL (≈ 7.84 µM) | 12.5 µg/mL (≈ 31.6 µM) | 1.56 µg/mL (≈ 3.95 µM) | – | – | – | – | – | – |
| CNC1CCN(c2cc3c(cc2F)c(=O)c(C(=O)O)cn3-c2ccc(F)cc2)C1 (configuration not stated) | 3.1 µg/mL (≈ 7.76 µM) | 50 µg/mL (≈ 125 µM) | 3.1 µg/mL (≈ 7.76 µM) | 3.1 µg/mL (≈ 7.76 µM) | 0.78 µg/mL (≈ 1.95 µM) | 25 µg/mL (≈ 62.6 µM) | 12.5 µg/mL (≈ 31.3 µM) | 3.1 µg/mL (≈ 7.76 µM) | 6.2 µg/mL (≈ 15.5 µM) | 50 µg/mL (≈ 125 µM) | 6.2 µg/mL (≈ 15.5 µM) | – | – | – | – | – | – |
| NC1CCN(c2cc3c(cc2F)c(=O)c(C(=O)O)cn3-c2ccc(F)cc2)C1 (configuration not stated) | 0.05 µg/mL (≈ 0.13 µM) | 0.2 µg/mL (≈ 0.519 µM) | 0.05 µg/mL (≈ 0.13 µM) | 0.02 µg/mL (≈ 0.0519 µM) | 0.02 µg/mL (≈ 0.0519 µM) | 0.78 µg/mL (≈ 2.02 µM) | 0.1 µg/mL (≈ 0.259 µM) | 0.05 µg/mL (≈ 0.13 µM) | 0.05 µg/mL (≈ 0.13 µM) | 0.2 µg/mL (≈ 0.519 µM) | 0.2 µg/mL (≈ 0.519 µM) | – | – | – | – | – | – |
| CN1CCN(c2cc3c(cc2F)c(=O)c(C(=O)O)cn3-c2ccc(F)cc2)CC1 [DIFLOXACIN] | 0.2 µg/mL (≈ 0.501 µM) | 1.56 µg/mL (≈ 3.91 µM) | 0.78 µg/mL (≈ 1.95 µM) | 0.2 µg/mL (≈ 0.501 µM) | 0.1 µg/mL (≈ 0.25 µM) | 1.56 µg/mL (≈ 3.91 µM) | 1.56 µg/mL (≈ 3.91 µM) | 0.2 µg/mL (≈ 0.501 µM) | 0.39 µg/mL (≈ 0.976 µM) | 1.56 µg/mL (≈ 3.91 µM) | 0.2 µg/mL (≈ 0.501 µM) | – | 0.2 µg/mL (≈ 0.501 µM) | 3.1 mg/kg | 1.6 mg/kg | – | – |
| CCn1cc(C(=O)O)c(=O)c2cc(F)c(N3CCNCC3)cc21 [NORFLOXACIN] | 0.78 µg/mL (≈ 2.44 µM) | 0.39 µg/mL (≈ 1.22 µM) | 0.2 µg/mL (≈ 0.626 µM) | 0.1 µg/mL (≈ 0.313 µM) | 0.1 µg/mL (≈ 0.313 µM) | 0.78 µg/mL (≈ 2.44 µM) | 3.1 µg/mL (≈ 9.71 µM) | 0.78 µg/mL (≈ 2.44 µM) | 1.56 µg/mL (≈ 4.89 µM) | 0.39 µg/mL (≈ 1.22 µM) | 6.2 µg/mL (≈ 19.4 µM) | – | – | 15.1 mg/kg | 0.6 mg/kg | 0.1 µg/mL (≈ 0.313 µM) | – |
| O=C(O)c1cn(-c2ccc(F)cc2)c2cc(N3CCNCC3)c(F)cc2c1=O [SARAFLOXACIN] | 0.2 µg/mL (≈ 0.519 µM) | 0.39 µg/mL (≈ 1.01 µM) | 0.2 µg/mL (≈ 0.519 µM) | 0.05 µg/mL (≈ 0.13 µM) | 0.02 µg/mL (≈ 0.0519 µM) | 1.56 µg/mL (≈ 4.05 µM) | 0.78 µg/mL (≈ 2.02 µM) | 0.2 µg/mL (≈ 0.519 µM) | 0.39 µg/mL (≈ 1.01 µM) | 0.39 µg/mL (≈ 1.01 µM) | 0.2 µg/mL (≈ 0.519 µM) | – | 0.05 µg/mL (≈ 0.13 µM) | – | 0.6 mg/kg | – | 4.3 mg/kg |

Further lines, with some results ahead:

| MIC (Staphylococcus aureus [1]) | MIC (Pseudomonas aeruginosa [2]) | MIC (Klebsiella aerogenes) | MIC (Escherichia coli [3]; [13]) | MIC (Klebsiella pneumoniae) | MIC (Enterococcus faecium [4]) | MIC (Streptococcus pyogenes) | MIC (Staphylococcus aureus [5]) | MIC [6] | MIC (Pseudomonas aeruginosa [7]) | MIC (Acinetobacter) | MIC (Enterococcus faecium [8]) | MIC (Escherichia coli [10]) | Compound | ED50 (Mus musculus [9]) | ED50 (Mus musculus [11]) | MIC (Escherichia coli [3]) | ED50 (Mus musculus [12]) |
| --- | --- | --- | --- | --- | --- | --- | --- | --- | --- | --- | --- | --- | --- | --- | --- | --- | --- |
| 1.56 µg/mL (≈ 3.95 µM) | 12.5 µg/mL (≈ 31.6 µM) | 3.1 µg/mL (≈ 7.84 µM) | 1.56 µg/mL (≈ 3.95 µM) | 0.78 µg/mL (≈ 1.97 µM) | 50 µg/mL (≈ 126 µM) | 12.5 µg/mL (≈ 31.6 µM) | 1.56 µg/mL (≈ 3.95 µM) | 3.1 µg/mL (≈ 7.84 µM) | 12.5 µg/mL (≈ 31.6 µM) | 1.56 µg/mL (≈ 3.95 µM) | – | – | Cc1ccc(-n2cc(C(=O)O)c(=O)c3cc(F)c(N4CCN(C)CC4)cc32)cc1 | – | – | – | – |
| 0.78 µg/mL (≈ 1.83 µM) | 6.2 µg/mL (≈ 14.6 µM) | 0.78 µg/mL (≈ 1.83 µM) | 0.78 µg/mL (≈ 1.83 µM) | 0.2 µg/mL (≈ 0.47 µM) | – | 12.5 µg/mL (≈ 29.4 µM) | 0.78 µg/mL (≈ 1.83 µM) | 1.56 µg/mL (≈ 3.67 µM) | 6.2 µg/mL (≈ 14.6 µM) | 0.78 µg/mL (≈ 1.83 µM) | 50 µg/mL (≈ 118 µM) | – | CN1CCN(c2cc3c(cc2F)c(=O)c(C(=O)O)cn3-c2ccc3c(c2)OCO3)CC1 | – | – | – | – |
| < 0.1 µg/mL | 3.1 µg/mL (≈ 8.02 µM) | 0.78 µg/mL (≈ 2.02 µM) | 0.2 µg/mL (≈ 0.518 µM) | 0.2 µg/mL (≈ 0.518 µM) | 1.56 µg/mL (≈ 4.04 µM) | 1.56 µg/mL (≈ 4.04 µM) | < 0.1 µg/mL | 0.2 µg/mL (≈ 0.518 µM) | 3.1 µg/mL (≈ 8.02 µM) | 0.39 µg/mL (≈ 1.01 µM) | – | – | O=C(O)c1cn(-c2ccc(F)cc2)c2cc(N3CCC(O)C3)c(F)cc2c1=O (configuration not stated) | – | – | – | – |
| 0.39 µg/mL (≈ 0.912 µM) | 3.1 µg/mL (≈ 7.25 µM) | 0.78 µg/mL (≈ 1.82 µM) | 0.39 µg/mL (≈ 0.912 µM) | 0.39 µg/mL (≈ 0.912 µM) | 3.1 µg/mL (≈ 7.25 µM) | 1.56 µg/mL (≈ 3.65 µM) | 0.39 µg/mL (≈ 0.912 µM) | 0.78 µg/mL (≈ 1.82 µM) | 3.1 µg/mL (≈ 7.25 µM) | 0.78 µg/mL (≈ 1.82 µM) | – | – | CN(C)C1CCN(c2cc3c(cc2F)c(=O)c(C(=O)O)cn3-c2ccc(F)cc2)CC1 | – | – | – | – |
| 0.78 µg/mL (≈ 2.09 µM) | 100 µg/mL (≈ 269 µM) | 6.2 µg/mL (≈ 16.7 µM) | 6.2 µg/mL (≈ 16.7 µM) | 3.1 µg/mL (≈ 8.33 µM) | 12.5 µg/mL (≈ 33.6 µM) | 12.5 µg/mL (≈ 33.6 µM) | 0.78 µg/mL (≈ 2.09 µM) | 1.56 µg/mL (≈ 4.19 µM) | 50 µg/mL (≈ 134 µM) | 12.5 µg/mL (≈ 33.6 µM) | – | – | CC(C)N(C)c1cc2c(cc1F)c(=O)c(C(=O)O)cn2-c1ccc(F)cc1 | – | – | – | – |
